From ChEMBL document CHEMBL4689842, “EUbOPEN Chemogenomics Library wave 1” (2021)

Test system: HEK-293T
Experiment: Multiplex assay against HEK293T;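 as to Population Tubulin-Different-Phenotype (%): share of the cells with healthy nuclei that show this phenotype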
Format: toxicity, cell-based
Details: human
How it was run: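 With compound added, live cells were imaged on a CQ1 microscope at 37°C and 5% CO2; staining with Hoechst33342, BioTracker Green Microtubule Cytoskeleton Dye, MitoTracker Red and Annexin V Alexa Fluor 680 had been done at seeding. The CellPathfinder machine-learning gating scheme split cells into Hoechst high-intensity objects or normal cells, normal cells into healthy, pyknosed or fragmented nuclei, and pyknosed cells into mitotic or apoptotic. The tubulin, mitochondrial-mass and membrane-permeability phenotypes are per cents of healthy-nucleus cells.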

[1] = 12 h, 1 µM, compound concentration 1 uM, replicate 1
[2] = 12 h, 1 µM, compound concentration 1 uM, replicate 2
[3] = 12 h, 10 µM, compound concentration 10 uM, replicate 1
[4] = 12 h, 10 µM, compound concentration 10 uM, replicate 2
[5] = 24 h, 1 µM, compound concentration 1 uM, replicate 1
[6] = 24 h, 1 µM, compound concentration 1 uM, replicate 2
[7] = 24 h, 10 µM, compound concentration 10 uM, replicate 1
[8] = 24 h, 10 µM, compound concentration 10 uM, replicate 2
[9] = 48 h, 1 µM, compound concentration 1 uM, replicate 1
[10] = 48 h, 1 µM, compound concentration 1 uM, replicate 2
[11] = 48 h, 10 µM, compound concentration 10 uM, replicate 1
[12] = 48 h, 10 µM, compound concentration 10 uM, replicate 2

CCOc1cc2ncc(C#N)c(Nc3ccc(OCc4ccccn4)c(Cl)c3)c2cc1NC(=O)/C=C/CN(C)C [NERATINIB]
Population Apoptotic (%) [1]: 50%
Population Fragmented Nuclei (%) [1]: 20%
Population Healthy Nuclei (%) [1]: 24%
Population Hoechst High Intensity Objects (%) [1]: 20%
Population Membrane Permeable-Phenotype (%) [1]: 0%
Population Mitochondria Different-Phenotype (%) [1]: 85%
Population Mitotic Cells (%) [1]: 50%
Population Normal (%) [1]: 79%
Population Pyknosed Nuclei (%) [1]: 55%
Population Tubulin-Different-Phenotype (%) [1]: 55%
Total Cell Count [1]: 254
Population Apoptotic (%) [2]: 21%
Population Fragmented Nuclei (%) [2]: 25%
Population Healthy Nuclei (%) [2]: 46%
Population Hoechst High Intensity Objects (%) [2]: 19%
Population Membrane Permeable-Phenotype (%) [2]: 3%
Population Mitochondria Different-Phenotype (%) [2]: 15%
Population Mitotic Cells (%) [2]: 78%
Population Normal (%) [2]: 80%
Population Pyknosed Nuclei (%) [2]: 27%
Population Tubulin-Different-Phenotype (%) [2]: 15%
Total Cell Count [2]: 471
Population Apoptotic (%) [3]: 43%
Population Fragmented Nuclei (%) [3]: 25%
Population Healthy Nuclei (%) [3]: 52%
Population Hoechst High Intensity Objects (%) [3]: 29%
Population Mitochondria Different-Phenotype (%) [3]: 22%
Population Mitotic Cells (%) [3]: 56%
Population Normal (%) [3]: 70%
Population Pyknosed Nuclei (%) [3]: 21%
Population Tubulin-Different-Phenotype (%) [3]: 23%
Total Cell Count [3]: 1420
Population Apoptotic (%) [4]: 33%
Population Fragmented Nuclei (%) [4]: 30%
Population Healthy Nuclei (%) [4]: 50%
Population Hoechst High Intensity Objects (%) [4]: 27%
Population Membrane Permeable-Phenotype (%) [4]: 3%
Population Mitochondria Different-Phenotype (%) [4]: 11%
Population Mitotic Cells (%) [4]: 66%
Population Normal (%) [4]: 72%
Population Pyknosed Nuclei (%) [4]: 18%
Population Tubulin-Different-Phenotype (%) [4]: 15%
Total Cell Count [4]: 844
Population Apoptotic (%) [5]: 55%
Population Fragmented Nuclei (%) [5]: 19%
Population Healthy Nuclei (%) [5]: 20%
Population Hoechst High Intensity Objects (%) [5]: 20%
Population Membrane Permeable-Phenotype (%) [5]: 2%
Population Mitochondria Different-Phenotype (%) [5]: 80%
Population Mitotic Cells (%) [5]: 44%
Population Normal (%) [5]: 79%
Population Pyknosed Nuclei (%) [5]: 59%
Population Tubulin-Different-Phenotype (%) [5]: 61%
Total Cell Count [5]: 262
Population Apoptotic (%) [6]: 20%
Population Fragmented Nuclei (%) [6]: 26%
Population Healthy Nuclei (%) [6]: 50%
Population Hoechst High Intensity Objects (%) [6]: 16%
Population Mitochondria Different-Phenotype (%) [6]: 24%
Population Mitotic Cells (%) [6]: 80%
Population Normal (%) [6]: 83%
Population Pyknosed Nuclei (%) [6]: 22%
Population Tubulin-Different-Phenotype (%) [6]: 24%
Total Cell Count [6]: 531
Population Apoptotic (%) [7]: 50%
Population Fragmented Nuclei (%) [7]: 25%
Population Healthy Nuclei (%) [7]: 50%
Population Hoechst High Intensity Objects (%) [7]: 30%
Population Membrane Permeable-Phenotype (%) [7]: 1%
Population Mitochondria Different-Phenotype (%) [7]: 19%
Population Mitotic Cells (%) [7]: 49%
Population Normal (%) [7]: 69%
Population Pyknosed Nuclei (%) [7]: 23%
Population Tubulin-Different-Phenotype (%) [7]: 19%
Total Cell Count [7]: 1427
Population Apoptotic (%) [8]: 42%
Population Fragmented Nuclei (%) [8]: 31%
Population Healthy Nuclei (%) [8]: 49%
Population Hoechst High Intensity Objects (%) [8]: 25%
Population Membrane Permeable-Phenotype (%) [8]: 0%
Population Mitochondria Different-Phenotype (%) [8]: 12%
Population Mitotic Cells (%) [8]: 57%
Population Normal (%) [8]: 74%
Population Pyknosed Nuclei (%) [8]: 18%
Population Tubulin-Different-Phenotype (%) [8]: 14%
Total Cell Count [8]: 857
Population Apoptotic (%) [9]: 62%
Population Fragmented Nuclei (%) [9]: 23%
Population Healthy Nuclei (%) [9]: 17%
Population Hoechst High Intensity Objects (%) [9]: 23%
Population Membrane Permeable-Phenotype (%) [9]: 2%
Population Mitochondria Different-Phenotype (%) [9]: 56%
Population Mitotic Cells (%) [9]: 37%
Population Normal (%) [9]: 76%
Population Pyknosed Nuclei (%) [9]: 58%
Population Tubulin-Different-Phenotype (%) [9]: 29%
Total Cell Count [9]: 277
Population Apoptotic (%) [10]: 17%
Population Fragmented Nuclei (%) [10]: 21%
Population Healthy Nuclei (%) [10]: 62%
Population Hoechst High Intensity Objects (%) [10]: 15%
Population Mitochondria Different-Phenotype (%) [10]: 14%
Population Mitotic Cells (%) [10]: 82%
Population Normal (%) [10]: 84%
Population Pyknosed Nuclei (%) [10]: 16%
Population Tubulin-Different-Phenotype (%) [10]: 27%
Total Cell Count [10]: 609
Population Apoptotic (%) [11]: 52%
Population Fragmented Nuclei (%) [11]: 29%
Population Healthy Nuclei (%) [11]: 46%
Population Hoechst High Intensity Objects (%) [11]: 32%
Population Membrane Permeable-Phenotype (%) [11]: 0%
Population Mitochondria Different-Phenotype (%) [11]: 15%
Population Mitotic Cells (%) [11]: 47%
Population Normal (%) [11]: 67%
Population Pyknosed Nuclei (%) [11]: 23%
Population Tubulin-Different-Phenotype (%) [11]: 16%
Total Cell Count [11]: 1487
Population Apoptotic (%) [12]: 42%
Population Fragmented Nuclei (%) [12]: 32%
Population Healthy Nuclei (%) [12]: 51%
Population Hoechst High Intensity Objects (%) [12]: 24%
Population Mitochondria Different-Phenotype (%) [12]: 16%
Population Mitotic Cells (%) [12]: 58%
Population Normal (%) [12]: 75%
Population Pyknosed Nuclei (%) [12]: 16%
Population Tubulin-Different-Phenotype (%) [12]: 21%
Total Cell Count [12]: 828
